Active and inactive are the calls of the source. No cut-off for these calls is given here.
What was measured:
[1] = Growth inhibition of human leukemia cells after 48 hrs; type: functional; details: Leukemia cell; for CC50: read-out: LC50 (the source's name)
MCF7 [2] = test: Antiproliferative activity against human MCF7 cells assessed as increase in tumor suppressor p21 expression at 5 uM after 20 hrs by Western blotting; type: functional; details: in the assay text read “24 hrs” for “20 hrs”
MCF7 [3] = test: Cell cycle arrest in human MCF7 cells assessed as accumulation at G2/M phase at 200 nM after 24 to 48 hrs; type: functional, cell-based
Procedure, shortened: (§1)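 MCF-7 cells plated at 2×10^4 cells/cm2 and exposed to 200 nM compound for 24 and 48 h; DMSO-treated controls. Cells detached with trypsin/EDTA and washed in PBS. Stained 30 min at room temperature in the dark with 50 μg/mL propidium iodide, 10 μg/mL RNase, 0.01% NP-40 and 0.1% sodium citrate. DNA content read by flow cytometry. Means ± s.e.m. of three determinations.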

NSCLC = test: Growth inhibition of human NSCLC cells after 48 hrs; type: functional
MCF7 [4] = test: Induction of apoptosis in human MCF7 cells assessed as Bax accumulation by immunofluorescence microscopy; type: functional, cell-based
Procedure, shortened: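 MCF-7 cells seeded on glass coverslips at 1×10^4 cells/cm2 and treated with 5 μM for 24 h. Fixed in 3% paraformaldehyde, washed in glycine and permeabilized in ice-cold 70% ethanol. Stained with mouse anti-Bax for 1 h at room temperature, then FITC anti-mouse IgG, with propidium iodide as nuclear counterstain. Imaged by confocal microscopy with excitation at 488 and 568 nm. Three experiments.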

MCF7 [5] = test: Growth inhibition of human MCF7 cells at 200 nM after 48 hrs by trypan blue exclusion cell counting
[6] = Growth inhibition of human renal cancer cells after 48 hrs; type: functional; details: Cancer cell lines; for CC50: read-out: LC50 (the source's name)
[7] = Growth inhibition of human CNS cancer cells after 48 hrs; type: functional; details: Cancer cell lines; for CC50: read-out: LC50 (the source's name)
[8] = Growth inhibition of human colon cancer cells after 48 hrs; type: functional; details: Cancer cell lines; for CC50: read-out: LC50 (the source's name)
MCF7 [9] = test: Antiproliferative activity against human MCF7 cells assessed as increase in tumor suppressor p53 expression at 5 uM after 20 hrs by Western blotting; type: functional
Procedure, shortened: (§2)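 MCF-7 cells in RPMI 1640 with 10% FBS and 2 mM L-glutamine at 37°C, 5% CO2, plated at 2×10^4 cells/cm2. Compound added 24 h later to 5 μM (DMSO vehicle in controls) for 20 h. Lysed in HEPES pH 7.5 buffer with DTT, EDTA, CHAPS, Triton X-100 and protease inhibitors, then freeze-thawed twice. SDS-PAGE at 80 μg protein/lane and immunoblotting for total and phospho ERK1/2 and Akt, p53 and p21, with β-actin. Densitometry used for quantitation.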

[10] = Growth inhibition of human melanoma cells after 48 hrs; type: functional; details: Melanoma cell; for CC50: read-out: LC50 (the source's name)
[11] = Growth inhibition of human prostate cancer cells after 48 hrs; type: functional; details: Cancer cell lines; for CC50: read-out: LC50 (the source's name)
[12] = target: RAC-alpha serine/threonine-protein kinase (Homo sapiens) (UniProt P31749); test: Inhibition of AKT phosphorylation in human MCF7 cells assessed as p-AKT level at 5 uM after 20 hrs by Western blotting; type: cell-based; procedure, shortened: as §2
[13] = Growth inhibition of human breast cancer cells after 48 hrs; type: functional; details: Cancer cell lines; for CC50: read-out: LC50 (the source's name)
[14] = Growth inhibition of human Ovarian cancer cells after 48 hrs; type: functional; details: Cancer cell lines; for CC50: read-out: LC50 (the source's name)
MCF7 [15] = test: Cell cycle arrest in human MCF7 cells assessed as accumulation at subG1 phase at 200 nM after 24 to 48 hrs; type: functional, cell-based; procedure, shortened: as §1

RAC-alpha serine/threonine-protein kinase (Homo sapiens), sequence (P31749 whole entry): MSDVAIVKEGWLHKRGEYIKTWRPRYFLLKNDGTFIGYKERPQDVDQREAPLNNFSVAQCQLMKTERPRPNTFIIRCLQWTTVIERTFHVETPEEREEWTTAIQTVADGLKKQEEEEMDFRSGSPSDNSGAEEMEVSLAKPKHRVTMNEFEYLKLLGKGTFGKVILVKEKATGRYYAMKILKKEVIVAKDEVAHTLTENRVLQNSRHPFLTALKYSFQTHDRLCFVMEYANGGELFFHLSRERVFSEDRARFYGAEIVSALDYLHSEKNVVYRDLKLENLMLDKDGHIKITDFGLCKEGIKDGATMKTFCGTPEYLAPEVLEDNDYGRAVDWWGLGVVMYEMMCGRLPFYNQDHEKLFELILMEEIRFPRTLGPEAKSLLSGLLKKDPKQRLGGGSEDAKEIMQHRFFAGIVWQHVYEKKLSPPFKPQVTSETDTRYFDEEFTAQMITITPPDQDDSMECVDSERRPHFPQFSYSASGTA

Row | Structure (SMILES) | GI50 [1] | CC50 [1] | GI50 (NSCLC) | LC50 (NSCLC) | GI50 [6] | CC50 [6] | GI50 [7] | CC50 [7] | GI50 [8] | CC50 [8] | Activity (MCF7 [9]) | GI50 [10] | CC50 [10] | GI50 [11] | CC50 [11] | GI50 [13] | CC50 [13] | GI50 [14] | CC50 [14] | further results
1 | COc1cc2c(/C=C3/C(=O)Nc4cc(Cl)ccc43)c(Cl)n(C)c2cc1C | 0.02 µM | 39.8 µM | 0.07 µM | 93.3 µM | 0.04 µM | 70.8 µM | 0.02 µM | 23.4 µM | 0.02 µM | 25.1 µM | Active | 0.02 µM | 50.1 µM | 0.02 µM | 21.4 µM | 0.05 µM | 72.4 µM | 0.03 µM | 52.5 µM | Activity (MCF7 [2]): 90%; Activity (MCF7 [3]): Active; Activity (MCF7 [4]): Active; Activity (MCF7 [5]): Active; fold change (FC) (MCF7 [9]; in the assay text read “after 24 hrs” for “after 20 hrs”): 3; TGI [11]: 3.02 µM; Activity [12]: Active; Activity (MCF7 [15]): Active
2 | CN(C)c1ccc2[nH]c(Cl)c(/C=C3/C(=O)N(C)c4ccc(O)cc43)c2c1 | 16.6 µM | – | 6.61 µM | 85.1 µM | 4.37 µM | 87.1 µM | 6.03 µM | 85.1 µM | 4.9 µM | 61.7 µM | – | 4.57 µM | 66.1 µM | 12.9 µM | – | 3.8 µM | – | 8.32 µM | 95.5 µM | TGI (NSCLC): 46.8 µM; TGI [6]: 31.6 µM; TGI [7]: 33.9 µM; TGI [8]: 20.9 µM; TGI [10]: 26.3 µM; TGI [13]: 30.9 µM; TGI [14]: 55 µM
3 | COc1cc2c(/C=C3/C(=O)Nc4ccc(N(C)C)cc43)c(Cl)n(C)c2cc1C | 10 µM | 87.1 µM | 18.2 µM | – | 11.2 µM | – | 10.7 µM | – | 12.3 µM | – | – | 10.2 µM | 93.3 µM | 20.4 µM | – | 6.92 µM | – | 10.5 µM | 91.2 µM | –
4 | CN(C)c1ccc2[nH]c(Cl)c(/C=C3/C(=O)Nc4ccc(Cl)cc43)c2c1 | 1.62 µM | 91.2 µM | 2.57 µM | 46.8 µM | 1.78 µM | 29.5 µM | 1.58 µM | 18.2 µM | 2.09 µM | 22.9 µM | – | 2.69 µM | 37.1 µM | 2.45 µM | 46.8 µM | 1.32 µM | 55 µM | 3.31 µM | 41.7 µM | –
5 | COc1cc2c(cc1C)N(C)C(=O)/C2=C/c1c(Cl)[nH]c2ccccc12 | 0.26 µM | 69.2 µM | 0.58 µM | 57.5 µM | 0.62 µM | 56.2 µM | 0.32 µM | 47.9 µM | 0.37 µM | 46.8 µM | Active | 0.71 µM | 51.3 µM | 0.32 µM | 69.2 µM | 0.3 µM | 57.5 µM | 0.6 µM | 61.7 µM | –
